# Only a selection was taken, and hits are over-represented in it overall.
# Beta2AR agonist = activates human beta-2 adrenergic receptor causing internalization; P07550; Am2.2-beta2AR cells, FAP receptor internalization, flow cytometry; response, % (concentration not given with the values); hit rate 0.43% among 340,000; AID 504454;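 active means response above a set limit, near 3 SD of response in nonfluorescent compounds, cut at about 42% in these data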
# CHOP inhibitor = inhibitors of CHOP induction in ER stress response | CHO-K1 CHOP-promoter luciferase, tunicamycin-induced, 15-18 h | inhibition, % at 10 µM | hit rate 3.8% among 220,000 | AID 2732;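 active means compounds that reduced the stress-induced luciferase reporter signal by more than about 70% of percent inhibition, limit read from the data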;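 further: 0% = tunicamycin plus vehicle and 100% = wells without tunicamycin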
# CHOP UPR activ = apoptotic UPR (CHOP) activation; CHO-CHOP luciferase reporter, luminescence; percent of tunicamycin response over DMSO baseline; activation, % at 10 µM; hit rate 0.34% among 330,000; AID 449763;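 active means at 10 µM dose, activation of 40% or more, normalized to positive control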;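 further: 100% = tunicamycin at 10 µg/mL and 0% = DMSO alone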
#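 System: CHO-CHOP luciferase reporter cell line; amount: 500 cells/well; buffer or medium: F12 medium containing 10% fetal bovine serum; incubation: 6 h compound exposure at 37 °C after overnight seeding; measured by: luciferase luminescence after 10 min with Steady-Glo reagent; evaluation: % reporter activation, DMSO baseline versus tunicamycin full activation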
# p-CIP stab down = lowers stability of the mouse p/CIP coactivator protein; Q05BA5; F442A p/CIP-EGFP cells, EGFP fluorescence, 16 h; decrease of EGFP signal, % at 10 µM; hit rate 0.01% among 290,000; AID 1984;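 active means EGFP signal decrease of at least 30% at 10 µM or well 3 SD below plate mean, unless failing retest; inactive means the rest, including hits failing retest or dose response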
# Dynein transport = blocks dynein driven cargo transport along microtubules; z-score, hits read low; hit rate 0.47% among 220,000; 3617.4 mouse cells, GR-EGFP nuclear translocation imaging; test concentration mostly 20 µM; stimulated with dexamethasone, 1 µM; stronger effect = lower value;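 active means plate z-score of nuclear minus cytoplasmic receptor signal below a set negative limit, without overly bright fluorescence or cell loss, cut at about -3.5 in these data, passing the limit was not always enough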;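 further: z-score of nuclear minus cytoplasmic ring GR-EGFP intensity difference per well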
#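 Buffer or medium: tetracycline-free induction medium containing charcoal-stripped FBS / Reagent: dexamethasone agonist, 1.0 µM final, for 30 min / Technique: automated 10x imaging of fixed Hoechst-stained cells / Times: induction 48 h, compound 1 h, agonist 30 min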
# UPR XBP1 act = adaptive UPR (XBP1) activation; CHO-XBP1 luciferase reporter, IRE1-XBP1 UPR activation, luminescence; percent of tunicamycin response, DMSO as zero; activation, % at 20 µM; hit rate 0.33% among 330,000; AID 463104;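 active means versus positive control, 20 µM dose yields 30% or more activation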;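 further: 100% = tunicamycin at 10 µg/mL and 0% = DMSO only wells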
#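 Material: CHO-XBP1 cells stably carrying IRE1-XBP1-driven luciferase reporter | Medium: F12 with 10% serum | Compound dosing: 20 µM single concentration, DMSO 1% | Incubation: Overnight seeding at 37 °C, 6 h compound treatment at 37 °C | Detection: Steady-Glo luminescence read | Read-out basis: % activation of reporter signal versus tunicamycin and DMSO controls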
# Numbers without * were called inactive; / = not tested or not shown.
SMILES,Beta2AR agonist,CHOP inhibitor,CHOP UPR activ,p-CIP stab down,Dynein transport,UPR XBP1 act
C(=N\Nc1nc2ccccc2s1)/c1ccc2c(c1)OCO2,11,-21,8,0,1.7,0
CCn1nc([N+](=O)[O-])c(C(C#N)c2nc3ccccc3n2C)c(Cl)c1=O (stereo unspecified),-1,34,-1,-11,-1.7,-2
Cc1ccc(/C=C/C(=O)c2ccccc2O)cc1,-3,-83,7,4,-0.94,13
CCOC(=O)c1cccc2c1-c1ccccc1/C2=N/O,1,82*,0,-6,-0.68,10
C=C(C)COc1ccc(-c2nc(N)nc(C)c2Oc2ccccc2OC)c(O)c1,8,85*,-1,-23,-0.74,0
C=C(CC[C@@H](O)C(C)(C)O)[C@H]1CC[C@]2(C)[C@@H]1CCC1[C@@]3(C)CC[C@H](O)C(C)(C)C3CC[C@]12C (stereo partly specified),16,/,0,/,/,2
CCCN(CCC)Cc1c(C(=O)OCC)nnn1-c1nonc1N,6,86*,-2,-9,-0.41,1
CCC(C)[C@H](NC(=O)N1CCN(c2cccc(C(F)(F)F)c2)CC1)C(=O)OC (stereo partly specified),3,81*,-2,3,-0.46,-4
CCC(=O)Nc1ccc(NC(=O)CSc2nnnn2-c2ccc3c(c2)OCCO3)cc1,-9,49,-3,7,-0.46,-6
CCOc1cccc2cc(C(=O)NCc3ccc(OC)cc3)c(=N)oc12,-4,/,0,-13,/,-1
C#CCOCCOCCOCCNc1nc(N2CCN(C(=O)CCCCCCCCCCNC(=O)[C@H]([C@@H](C)CC)n3cc(CCCCN=C(N)N)nn3)CC2)nc(N2CCN(C(=O)CCCCCCCCCCNC(=O)[C@H](CCCCN)n3cc(C[C@@H](C)CC)nn3)CC2)n1,/,/,17,/,/,39*
Cc1cc(NC(=O)CCCN2C(=O)/C(=C/c3cccs3)SC2=S)no1,6,76*,-3,8,-0.41,6
COc1ccc(NC(=O)CN(C)S(=O)(=O)c2ccc(Cl)cc2)cc1Cl,13,16,1,-4,0.96,-1
O=S(=O)(c1ccc(Br)cc1)N1CCN(c2ccc3nnc(-c4ccccc4)n3n2)CC1,-13,80*,4,-23,0.99,8
O=C(NCCC1=CCCCC1)C(=O)NCC(c1ccco1)N1CCN(c2ccccc2F)CC1 (stereo unspecified),-4,62,2,-11,0.078,11
CC1CC(C)CN(C(=O)c2ccc3c(=O)n(Cc4ccc5c(c4)OCO5)c(=S)[nH]c3c2)C1 (stereo unspecified),6,95*,-1,-8,0.45,-2
CCO[C@@H]1OC(C(=O)NCc2ccccc2)=C[C@H](c2ccc(C(F)(F)F)cc2)[C@H]1CCCO,1,-10,0,-4,1.6,-1
Cc1onc(-c2ccccc2)c1C(=O)c1c[nH]c(C(=O)NCc2ccccn2)c1,-3,-2,-1,-1,-0.46,-4
Cc1cccc(-n2nc3c([n+]2[O-])CCc2nonc2-3)c1C,5,22,-3,8,-0.096,-2
COc1ccc(NC(=O)c2cc3c(=O)n4ccccc4nc3n2C)cc1OC,-1,78*,2,-13,-0.27,3
Cc1ccc2c(c1)C1(C(=O)N2)N2CCCC2C(C(=O)c2ccc3ccccc3c2)C12C(=O)Nc1ccccc12 (stereo unspecified),9,6,/,/,/,/
CCOC(=O)N/N=C/c1cn(CCCOc2ccc(C)cc2)c2ccccc12,71*,42,2,-18,-0.022,0
O=C(Nc1nnc(-c2ccco2)s1)c1ccccc1,-7,-12,-2,3,-0.48,-6
Cn1cc(Br)c(C(=O)N/N=C/c2cc3c(cc2Cl)OCO3)n1,0,/,5,-4,/,3
O=C(CCCN1C(=O)/C(=C/c2ccccc2Cl)SC1=S)Nc1ccccn1,-3,91*,-4,-9,0.0018,-5
SMILES,Beta2AR agonist,CHOP inhibitor,CHOP UPR activ,p-CIP stab down,Dynein transport,UPR XBP1 act
COc1ccccc1OCCCn1c(=O)oc2ccc(C)cc21,7,2,1,-5,-0.38,1
CCOC(=O)c1cc(C(=O)NNC(=O)c2cccc([N+](=O)[O-])c2)c(C)nc1C,-6,/,3,/,/,1
CC(C)(C)c1ccc(/C=N/N2C(=O)CSC2=S)cc1,65*,/,-1,-1,/,-7
COc1ccc(N=N/C(=C\O)C(=O)c2cccs2)cc1,26,72*,3,5,-0.052,0
CCOc1cc(/C=N/NC(=O)CNc2cccc(C)c2)ccc1OC(=O)c1ccccc1,5,39,4,-1,-0.39,17
O=C(COC(=O)CC1CC2CCC1C2)NC(=O)NCc1ccco1 (stereo unspecified),10,82*,-3,-29,-0.88,0
CCc1c(C)c2ccc(OCC(=O)NCC3CCC(C(=O)O)CC3)c(C)c2oc1=O (stereo unspecified),-3,/,-1,-6,/,0
O=C(Nc1cccc(O)c1)c1cc2nc(-c3ccccc3)cc(-c3ccccc3)n2n1,12,84*,5,-5,-0.3,5
O=C(COC(=O)c1cccnc1)Nc1ccc2c(c1)OCO2,0,-7,1,0,0.77,6
Cc1ccc2nc(SCC(=O)c3ccc(Cl)s3)[nH]c2c1,-8,71*,2,-10,-0.14,2
C/C(=N\NC(=O)CNc1cccc(C(F)(F)F)c1)c1ccc(Br)cc1,4,94*,2,-13,-0.39,2
CCOc1cc(C(=S)N2CCCC2)ccc1OCC(=O)Nc1c(C)cc(C)cc1C,-5,18,-1,-8,/,-7
FC(F)(F)c1cnc(Sc2ncn[nH]2)c(Cl)c1,-7,19,1,4,-0.53,-3
CC(=O)Nc1ccc(-c2nnc(SCC(=O)n3c4c(c5ccccc53)CCCC4)n2C)cc1,-5,78*,/,0,-0.0044,/
CCOC(=O)c1c(NC(=O)Cn2c(C)nc3ccccc32)sc2c1CCC2,4,48,0,-8,-0.34,-6
CCOc1ccc(N2C(=O)CC(N(CCc3ccc(OC)c(OC)c3)C(=O)/C=C/C(=O)O)C2=O)cc1 (stereo unspecified),2,12,0,-2,1.1,0
O=C(COc1ccc(C(=O)Nc2ccc(Cl)cc2)cc1)NCc1ccccc1,-1,77*,0,4,-0.031,-1
C=C(C)COc1ccc(-c2[nH]ncc2-c2ccc(OC)cc2)c(O)c1,-4,38,-2,-6,0.97,0
CCC(C)(C)C1CCc2c(sc(NC(=O)c3ccoc3C)c2C(N)=O)C1 (stereo unspecified),6,72*,-2,-6,-0.5,0
O=C(/C=C/c1ccc2ccccc2n1)N1CCN(S(=O)(=O)c2ccccc2F)CC1,13,70*,1,-4,-1.5,-4
Cc1ccc(NC(=O)Cc2ccc3c(c2)CCCC3)cc1C,2,72*,2,-1,0.024,0
CCC(=O)Nc1cc2nn(-c3ccc(OC)cc3)nc2cc1C,-15,59,-5,-9,0.63,-8

# From PubChem BioAssay
